Bioassay records (PubChem)
CHOP inh: inhibitors of CHOP promoter induction, primary screen, cell-based, unfolded protein response, luciferase reporter. inhibition, % at 10 µM. CHO-K1 CHOP-promoter luciferase, tunicamycin-induced, 15-18 h. 220,000 tested, 3.8% active. AID 2732, 2010;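 active = compounds that reduced the stress-induced luciferase reporter signal by more than about 70% of percent inhibition, limit read from the data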;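 note: 0% = tunicamycin plus vehicle and 100% = wells without tunicamycin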
UPR XBP1 act: activators of adaptive XBP1 UPR arm, primary screen, cell-based, CHO-XBP1 luciferase reporter, luminescence, uHTS; IRE1-XBP1 UPR activation; percent of tunicamycin response, DMSO as zero; activation, % at 20 µM; 330,000 tested, 0.33% active;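 active = versus positive control, 20 µM dose yields 30% or more activation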;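 note: 100% = tunicamycin at 10 µg/mL and 0% = DMSO only wells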
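Material – CHO cell line with stable XBP1 luciferase reporter · Buffer or medium – F12 plus 10% FBS · Compound – single point, 20 µM final compound, 1% DMSO · Schedule – 16-18 h cell attachment at 37 °C, then 6 h compound exposure · Signal – Steady-Glo luminescence read · Benchmarks – high control tunicamycin 10 µg/mL final, low control DMSO vehicle only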
Beta2AR agonist: beta2AR agonists driving receptor internalization, primary screen, cell-based, FAP fluorogen, flow cytometry. 340,000 tested, 0.43% active. AID 504454, 2011. Am2.2-beta2AR cells. Beta-2 adrenergic receptor (Homo sapiens), P07550. response, % (test concentration not listed);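 active = response above a set limit, near 3 SD of response in nonfluorescent compounds, cut at about 42% in these data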
Target sequence (P07550 whole entry, looked up): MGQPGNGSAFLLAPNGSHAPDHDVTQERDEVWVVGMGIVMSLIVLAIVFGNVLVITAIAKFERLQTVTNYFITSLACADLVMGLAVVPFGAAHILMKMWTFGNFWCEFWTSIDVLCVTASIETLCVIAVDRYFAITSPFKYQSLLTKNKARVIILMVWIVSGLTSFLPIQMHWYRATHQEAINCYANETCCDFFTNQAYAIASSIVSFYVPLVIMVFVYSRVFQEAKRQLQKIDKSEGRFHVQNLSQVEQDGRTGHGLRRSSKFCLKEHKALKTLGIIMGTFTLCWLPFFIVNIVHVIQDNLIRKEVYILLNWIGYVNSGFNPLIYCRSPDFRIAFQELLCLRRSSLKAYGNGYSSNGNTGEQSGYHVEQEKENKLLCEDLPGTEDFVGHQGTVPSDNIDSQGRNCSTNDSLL
Dynein cargo inh: inhibitors of GR-EGFP nuclear translocation, primary screen, dynein cargo transport inhibitor project, imaging, high-content, 3617.4 mouse cells | test concentration mostly 20 µM; stimulated with dexamethasone, 1 µM; active compounds read low | z-score, hits read low | 220,000 tested, 0.47% active | AID 1381, 2008;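 active = plate z-score of nuclear minus cytoplasmic receptor signal below a set negative limit, without overly bright fluorescence or cell loss, cut at about -3.5 in these data, passing the limit was not always enough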;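 note: z-score of nuclear minus cytoplasmic ring GR-EGFP intensity difference per well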
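Also added – dexamethasone, 1.0 µM final · Buffer or medium – tet-free, stripped-serum medium · Schedule – induction 48 h, compound 1 h, agonist 30 min · Detection – formaldehyde fixation, Hoechst nuclear stain, 10x automated fluorescence imaging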
UPR CHOP act: activators of apoptotic CHOP UPR arm, primary screen, cell-based, CHO-CHOP luciferase reporter, luminescence, uHTS. UPR activation; percent of tunicamycin response over DMSO baseline. activation, % at 10 µM. 330,000 tested, 0.34% active. AID 449763, 2010;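 active = at 10 µM dose, activation of 40% or more, normalized to positive control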;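 note: 100% = tunicamycin at 10 µg/mL and 0% = DMSO alone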
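System: CHO-CHOP luciferase reporter cell line; amount: 500 cells/well; buffer or medium: F12 medium containing 10% fetal bovine serum; incubation: 6 h compound exposure at 37 °C after overnight seeding; measured by: luciferase luminescence after 10 min with Steady-Glo reagent; evaluation: % reporter activation, DMSO baseline versus tunicamycin full activation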
p-CIP stab down: p/CIP-EGFP fusion destabilizers, primary screen, fluorescence, F442A cells; decrease of EGFP signal, % at 10 µM; 16 h; 290,000 tested, 0.01% active;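 active = EGFP signal decrease of at least 30% at 10 µM or well 3 SD below plate mean, unless failing retest; inactive = the rest, including hits failing retest or dose response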
UPR CHOP confirm: activators of apoptotic CHOP UPR arm, confirmation, cell-based, CHO-CHOP luciferase reporter, single concentration | AID 463112, 2010 | shares compounds with UPR CHOP act | activation, % at 10 µM | 1,000 tested, 64% active | CHO-CHOP cells, CHOP-luciferase reporter luminescence; percent of tunicamycin response, DMSO as zero; in the data active = activation above about 33%;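 note: 0% = DMSO wells and 100% = tunicamycin 10 µg/mL wells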
* = called active by the depositor; nt = not tested or not shown. The sample as a whole holds a higher share of hits than the screen did.

SMILES	CHOP inh	UPR XBP1 act	Beta2AR agonist	Dynein cargo inh	UPR CHOP act	p-CIP stab down	UPR CHOP confirm
O=C(CSc1ccccn1)Nc1nonc1[N+](=O)[O-]	nt	-6	6	nt	85*	-4	42*
O=Cc1[nH]c2ccccc2c1N(C(=O)CCl)c1ccc([N+](=O)[O-])cc1	29	3	22	1.7	55*	-7	0
Oc1ccc(CN2CCN(c3ccccc3)CC2)c2cccnc12	35	16	-1	0.61	67*	-13	50*
COc1ccc(Oc2nc(-c3ccccn3)nc3ccccc23)cc1	8	25	-14	1.2	52*	14	14
C=CCN1C(=O)/C(=C/C=C2/N(CC)c3ccc(S(=O)(=O)N(C)C)cc3N2CC)SC1=S	-9	-2	-32	-0.78	-3	-359	nt
CN(C)S(=O)(=O)c1cccc(NC(=O)CSc2cccc3cccnc23)c1	nt	-5	36	nt	162*	-11	246*
O=[N+]([O-])c1cc(O)c2ncccc2c1	45	13	nt	-0.012	109*	12	88*
O=C1CN(C(=O)c2ccccc2Br)C(c2ccc(F)cc2)c2cc(F)ccc2N1 (stereo unspecified)	nt	-5	3	nt	2	-12	nt
O=C(Nc1nc(-c2ccccn2)cs1)c1ccc(Cl)s1	nt	11	-18	0.11	90*	-2	126*
CCCCn1c(N)c(N(CCOC)C(=O)c2ccc3c(c2)C(=O)N(c2ccccc2Cl)C3=O)c(=O)[nH]c1=O	nt	0	5	nt	1	nt	nt
O=C(c1cc(COc2ccc(F)c(F)c2)on1)N1CCN(C2CCCCC2)C(=O)C1	nt	-3	-7	nt	1	1	nt
COc1ccc(-c2oc(NC(=O)CCl)c(C#N)c2-c2ccc(OC)cc2)cc1	-254	24	16	0.078	489*	-2	218*
CCOC(=O)C1=C(CCl)NC(=O)NC1c1ccc2c(c1)OCO2 (stereo unspecified)	nt	-5	0	nt	44*	-4	37*
O=C(NCCS(=O)(=O)N1CCCCCC1)c1ccc(F)cc1	nt	-2	-2	nt	1	nt	nt
Cn1c(=O)[nH]c(=O)c2c1nc(N1CCCCCC1)n2CCSc1nc2ccccc2o1	-3	5	-22	-0.15	0	4	nt
CCn1c(-c2ccccc2)c(C(=O)CCl)c2ccccc21	105*	7	16	-3.3	77*	9	110*
COc1cc(OC)c(NC(=O)CCNS(=O)(=O)c2ccc3c(c2)CC(C)N3C(C)=O)cc1Cl (stereo unspecified)	nt	-4	-16	nt	-3	0	nt
COc1ccc(OCC(O)CNC(C)c2ccccc2)cc1 (stereo unspecified)	nt	2	-9	nt	-2	-11	nt
CCOC(=O)c1sc(NC(=O)c2ccc(Cl)s2)cc1C	60	0	-1	-0.11	6	-12	nt
CC(=O)Nc1ccc(/C=C2\Sc3ccccc3C2=O)cc1	29	3	1	-0.35	4	0	nt
CC(C)(C)c1ccc2c(c1)OC(C(=O)N/N=C/c1ccc([N+](=O)[O-])o1)CO2 (stereo unspecified)	14	2	0	-1.2	81*	0	0
Cc1ccccc1CS(=O)(=O)c1ncc(Cl)c(C(=O)Nc2ccc(F)cc2)n1	nt	-9	29	nt	187*	-9	101*
Cn1c(SCC(=O)Nc2ccc(N3CCOCC3)c(Cl)c2)nnc1C(O)c1ccccc1 (stereo unspecified)	33	0	0	1.3	43*	-9	-1
Cc1ccc(C2(C(F)(F)F)N=C3Sc4cc(C)ccc4N3C(=O)N2)cc1 (stereo unspecified)	15	2	nt	0.4	1	-10	nt
COCCOc1cc(NC(=O)CS(=O)(=O)CC(=O)N(C)C)c(Cl)cc1Cl	7	0	1	-0.88	1	7	nt
SMILES	CHOP inh	UPR XBP1 act	Beta2AR agonist	Dynein cargo inh	UPR CHOP act	p-CIP stab down	UPR CHOP confirm
Cc1ccc(Nc2nc(-c3ccc(O)c(O)c3)cs2)nc1	10	9	nt	-3.2	216*	-13	164*
CC(=O)N(Cc1c(C)nn(-c2ccccc2)c1Cl)c1ccc(Cl)cc1	2	-2	-2	-0.84	-1	4	nt
c1ccc(Oc2nc(-c3ccccn3)nc3ccccc23)cc1	-32	15	-10	-0.73	41*	-10	9
O=C(NCc1ccc2c(c1)OCO2)c1ccc(CS(=O)(=O)Cc2cccc(Cl)c2)o1	29	-2	5	0.03	-4	2	nt
O=C(C=C=Nc1ccccc1)C(=O)N=C=Cc1ccccc1	96*	1	37	-0.77	225*	-12	135*
C/C(=N\NC(=O)c1cc(Br)ccc1O)c1ccccn1	nt	3	9	nt	213*	3	223*
Cc1cc(N/N=C/c2ccc(F)cc2)nc(-n2nc(C)cc2C)n1	90*	17	0	1.3	73*	-10	23
O=C(CN(c1cccc(C(F)(F)F)c1)S(=O)(=O)c1ccc(Cl)c([N+](=O)[O-])c1)NCc1ccc(F)cc1	-88	2	23	-0.48	53*	-4	50*
C=CCn1c(CSc2nc3ccccc3s2)nnc1SCC(=O)NCc1ccccc1	17	-3	-6	-0.059	-1	3	nt
O=C(C[n+]1ccccc1)Nc1ccccc1C(=O)O	-6	2	11	0.66	0	5	nt
O=c1oc2cc(Oc3c([N+](=O)[O-])cc(C(F)(F)F)cc3[N+](=O)[O-])ccc2c2c1CCCC2	95*	0	10	-3.8*	54*	-7	20
COc1ccc(CCNCC(O)COc2cccc(Br)c2)cc1OC (stereo unspecified)	15	-1	-12	-0.55	-3	11	nt
COc1ccc(C2Nc3ccccc3NC3=C2C(=O)CC(C)(C)C3)cc1O (stereo unspecified)	nt	-5	10	nt	nt	-2	-1
CCCNS(=O)(=O)/C=C/c1ccccc1	6	-1	-3	-0.81	1	-26	nt
Cc1noc(C(F)(F)F)c1C(=O)NNC(=O)c1cccc(C(F)(F)F)c1	2	0	-2	-0.61	-1	-8	nt
O=C(N/N=C/c1ccccc1Cl)c1ccncc1	nt	2	-5	nt	1	7	nt
COc1ccc(NC(=O)COC(=O)CNC(=O)c2cccs2)cc1Cl	nt	-1	10	nt	0	nt	nt
C/C(=N\OCc1ccc(C#N)cc1)c1ccc(S(=O)(=O)N(C)C)cc1	nt	4	0	nt	41*	-10	6
Cc1cc(C2=NNC(=NC3CCCCC3)SC2)c(C)n1-c1c(C)n(C)n(-c2ccccc2)c1=O	42	-1	-1	-0.2	1	-7	nt
